Here are results for 11 molecules from ChEMBL document CHEMBL5143539, “Synthesis and evaluation of dual-action kanglemycin-fluoroquinolone hybrid antibiotics” (Bioorg Med Chem Lett, 2022).

In brackets after ≈: the same amount, converted by molar mass.

The test system of data set [1] is Staphylococcus aureus. As to the kind of experiment: Antibacterial activity against rifampicin resistant Staphylococcus aureus harboring RpoBH481Y mutant assessed as inhibition of bacterial growth. It is filed as functional.
The subject of data set [2] is Staphylococcus aureus. The experiment in a line: Antibacterial activity against wild type Staphylococcus aureus assessed as inhibition of bacterial growth. The class given is functional.
The test system of data set [3] is Staphylococcus aureus. As to the kind of experiment: Antibacterial activity against ciprofloxacin resistant Staphylococcus aureus harboring ParCS80F and GyrAS84L double mutant assessed as inhibition of bacterial growth. The class given is functional.
Data set [4] deals with Staphylococcus aureus. The experiment in a line: Antibacterial activity against Staphylococcus aureus harboring RpoBH481Y/ParCS80F/GyrAS84L triple mutant assessed as inhibition of bacterial growth. The class given is functional.
In the next data set the test system is Escherichia coli. As to the kind of experiment: Antibacterial activity against Escherichia coli assessed as inhibition of bacterial growth. The class given is functional. An outline of the steps:
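Run in duplicate, with the same result obtained in each trial.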

In a further data set the test system is HEK293. As to the kind of experiment: Cytotoxicity against HEK293 cells. The class given is toxicity, cell-based, Homo sapiens.

As usually defined, the MIC is the lowest concentration that inhibits growth of the organism. What is called IC50 is the point on the concentration scale where inhibition reaches its midpoint. Low values mean greater potency in that assay, high ones weaker potency in that assay.

In the case of `CC(=O)O[C@H]1[C@H](C)[C@H](O)[C@H](C)[C@@H](O)[C@@H](C(C)OC(=O)C(C)(C)CC(=O)NC2(c3c(F)cc4c(=O)c(C(=O)O)cn5c4c3OC[C@@H]5C)CC2)/C=C/C=C(/C)C(=O)NC2=CC(=O)c3c(c(O)c(C)c4c3C(=O)[C@@](C)(O/C=C/[C@H](O[C@H]3C[C@@H]5OCO[C@@H]5[C@@H](C)O3)[C@H]1C)O4)C2=O` (stereo partly specified), the MIC in the data set with Staphylococcus aureus [1] is above 64 µg/mL; in the data set on Staphylococcus aureus [2] it was 8 µg/mL (≈ 6.24 µM); with Staphylococcus aureus [3], 8 µg/mL (≈ 6.24 µM); with Staphylococcus aureus [4] it was above 64 µg/mL; in the data set on Escherichia coli it was above 64 µg/mL. In the data set on HEK293, the IC50 is above 64 µg/mL.

For `COc1c(N2CCCC(N(C)C(=O)CC(C)(C)C(=O)OC(C)[C@H]3/C=C/C=C(/C)C(=O)NC4=CC(=O)c5c(c(O)c(C)c6c5C(=O)[C@@](C)(O/C=C/[C@H](O[C@H]5C[C@@H]7OCO[C@@H]7[C@@H](C)O5)[C@@H](C)[C@@H](OC(C)=O)[C@H](C)[C@H](O)[C@H](C)[C@H]3O)O6)C4=O)C2)c(F)cc2c(=O)c(C(=O)O)cn(C3CC3)c12` (stereo partly specified), the MIC in the data set on Staphylococcus aureus [1] was above 64 µg/mL; with Staphylococcus aureus [2], 32 µg/mL (≈ 23.6 µM); in the data set with Staphylococcus aureus [3] it was 16 µg/mL (≈ 11.8 µM); in the data set with Staphylococcus aureus [4], above 64 µg/mL; in the data set with Escherichia coli it was above 64 µg/mL. In the data set with HEK293, this molecule registered an IC50 of 23 µg/mL (≈ 17 µM).

Turning to `CC(=O)O[C@H]1[C@H](C)[C@H](O)[C@H](C)[C@@H](O)[C@@H](C(C)OC(=O)C(C)(C)CC(=O)N[C@H]2[C@@H]3CN(c4nc5c(cc4F)c(=O)c(C(=O)O)cn5-c4ccc(F)cc4F)C[C@@H]32)/C=C/C=C(/C)C(=O)NC2=CC(=O)c3c(c(O)c(C)c4c3C(=O)[C@@](C)(O/C=C/[C@H](O[C@H]3C[C@@H]5OCO[C@@H]5[C@@H](C)O3)[C@H]1C)O4)C2=O` (stereo partly specified), the MIC with Staphylococcus aureus [1] is 16 µg/mL (≈ 11.6 µM); in the data set on Staphylococcus aureus [2] it was 8 µg/mL (≈ 5.8 µM); with Staphylococcus aureus [3] it was 8 µg/mL (≈ 5.8 µM); in the data set with Staphylococcus aureus [4], above 64 µg/mL; in the data set with Escherichia coli, above 64 µg/mL. This molecule displayed an IC50 in the data set on HEK293 above 64 µg/mL.

With `CC(=O)O[C@H]1[C@H](C)[C@H](O)[C@H](C)[C@@H](O)[C@@H](C(C)OC(=O)C(C)(C)CC(=O)O)/C=C/C=C(/C)C(=O)Nc2c3oc4cc(N5Cc6cc(-c7ccc8c(=O)c(C(=O)O)cn(C9CC9)c8c7OC(F)F)ccc6[C@H]5C)cc(O)c4nc-3c3c4c(c(C)c(O)c3c2=O)O[C@](C)(O/C=C/[C@H](O[C@H]2C[C@@H]3OCO[C@@H]3[C@@H](C)O2)[C@H]1C)C4=O` (stereo partly specified), the MIC in the data set on Staphylococcus aureus [1] was 2 µg/mL (≈ 1.32 µM); in the data set on Staphylococcus aureus [2] it was 1 µg/mL (≈ 0.662 µM); in the data set on Staphylococcus aureus [3], 1 µg/mL (≈ 0.662 µM); in the data set on Staphylococcus aureus [4], above 64 µg/mL; in the data set with Escherichia coli it was 16 µg/mL (≈ 10.6 µM). In the data set on HEK293, this molecule showed an IC50 above 64 µg/mL.

Turning to `COc1c(N2CCCC(N(C)c3cc(O)c4nc5c6c7c8c(C)c(O)c6c(=O)c(c-5oc4c3)NC(=O)/C(C)=C\C=C\[C@H](C(C)OC(=O)C(C)(C)CC(=O)O)[C@H](O)[C@@H](C)[C@@H](O)[C@@H](C)[C@H](OC(C)=O)[C@H](C)[C@@H](O[C@H]3C[C@@H]4OCO[C@@H]4[C@@H](C)O3)/C=C/O[C@@](C)(O8)C7=O)C2)c(F)cc2c(=O)c(C(=O)O)cn(C3CC3)c12` (stereo partly specified), the MIC in the data set with Staphylococcus aureus [1] was 16 µg/mL (≈ 10.9 µM); in the data set on Staphylococcus aureus [2], 8 µg/mL (≈ 5.43 µM); with Staphylococcus aureus [3], 16 µg/mL (≈ 10.9 µM); in the data set with Staphylococcus aureus [4] it was above 64 µg/mL; with Escherichia coli it was 64 µg/mL (≈ 43.4 µM). In addition, the IC50 in the data set with HEK293 was determined as 36 µg/mL (≈ 24.4 µM).

As to `COc1c(N2C[C@@H]3CCCN(C(=O)CC(C)(C)C(=O)OC(C)[C@H]4/C=C/C=C(/C)C(=O)NC5=CC(=O)c6c(c(O)c(C)c7c6C(=O)[C@@](C)(O/C=C/[C@H](O[C@H]6C[C@@H]8OCO[C@@H]8[C@@H](C)O6)[C@@H](C)[C@@H](OC(C)=O)[C@H](C)[C@H](O)[C@H](C)[C@H]4O)O7)C5=O)[C@@H]3C2)c(F)cc2c(=O)c(C(=O)O)cn(C3CC3)c12` (stereo partly specified), the MIC in the data set on Staphylococcus aureus [1] is above 64 µg/mL; in the data set with Staphylococcus aureus [2] it was 32 µg/mL (≈ 23.4 µM); with Staphylococcus aureus [3], 32 µg/mL (≈ 23.4 µM); in the data set with Staphylococcus aureus [4], above 64 µg/mL; in the data set on Escherichia coli, above 64 µg/mL. The same molecule had an IC50 with HEK293 of 28 µg/mL (≈ 20.5 µM).

In the case of `CC(=O)O[C@H]1[C@H](C)[C@H](O)[C@H](C)[C@@H](O)[C@@H](C(C)OC(=O)C(C)(C)CC(=O)N2CCN(c3cc4c(cc3F)c(=O)c(C(=O)O)cn4C3CC3)CC2)/C=C/C=C(/C)C(=O)NC2=CC(=O)c3c(c(O)c(C)c4c3C(=O)[C@@](C)(O/C=C/[C@H](O[C@H]3C[C@@H]5OCO[C@@H]5[C@@H](C)O3)[C@H]1C)O4)C2=O` (stereo partly specified), the MIC in the data set on Staphylococcus aureus [1] is above 64 µg/mL; in the data set on Staphylococcus aureus [2], 16 µg/mL (≈ 12.4 µM); in the data set with Staphylococcus aureus [3] it was 32 µg/mL (≈ 24.7 µM); with Staphylococcus aureus [4], above 64 µg/mL; in the data set on Escherichia coli, above 64 µg/mL. The same molecule displayed an IC50 with HEK293 of 23 µg/mL (≈ 17.8 µM).

Take `CC(=O)O[C@H]1[C@H](C)[C@H](O)[C@H](C)[C@@H](O)[C@@H](C(C)OC(=O)C(C)(C)CC(=O)O)/C=C/C=C(/C)C(=O)Nc2c3oc4cc(NCCCCCC(=O)N5Cc6cc(-c7ccc8c(=O)c(C(=O)O)cn(C9CC9)c8c7OC(F)F)ccc6[C@H]5C)cc(O)c4nc-3c3c4c(c(C)c(O)c3c2=O)O[C@](C)(O/C=C/[C@H](O[C@H]2C[C@@H]3OCO[C@@H]3[C@@H](C)O2)[C@H]1C)C4=O` (stereo partly specified): the minimum inhibitory concentration (MIC) is 4 µg/mL (≈ 2.46 µM) in the data set on Staphylococcus aureus [1]; 1 µg/mL (≈ 0.615 µM) in the data set on Staphylococcus aureus [2]; 2 µg/mL (≈ 1.23 µM) in the data set on Staphylococcus aureus [3]; above 64 µg/mL in the data set with Staphylococcus aureus [4]; above 64 µg/mL in the data set with Escherichia coli. Also, the IC50 in the data set on HEK293 is above 64 µg/mL.

On to `CC(=O)O[C@H]1[C@H](C)[C@H](O)[C@H](C)[C@@H](O)[C@@H](C(C)OC(=O)C(C)(C)CC(=O)O)/C=C/C=C(/C)C(=O)Nc2c3oc4cc(NCCCNC5(c6c(F)cc7c(=O)c(C(=O)O)cn8c7c6OC[C@@H]8C)CC5)cc(O)c4nc-3c3c4c(c(C)c(O)c3c2=O)O[C@](C)(O/C=C/[C@H](O[C@H]2C[C@@H]3OCO[C@@H]3[C@@H](C)O2)[C@H]1C)C4=O` (stereo partly specified), for which the MIC in the data set on Staphylococcus aureus [1] is above 64 µg/mL; with Staphylococcus aureus [2], 4 µg/mL (≈ 2.74 µM); in the data set with Staphylococcus aureus [3], 4 µg/mL (≈ 2.74 µM); in the data set with Staphylococcus aureus [4] it was above 64 µg/mL; in the data set on Escherichia coli, 64 µg/mL (≈ 43.8 µM). In the data set with HEK293, this molecule registered an IC50 above 64 µg/mL.

For `CC(=O)O[C@H]1[C@H](C)[C@H](O)[C@H](C)[C@@H](O)[C@@H](C(C)OC(=O)C(C)(C)CC(=O)N2Cc3cc(-c4ccc5c(=O)c(C(=O)O)cn(C6CC6)c5c4OC(F)F)ccc3[C@H]2C)/C=C/C=C(/C)C(=O)NC2=CC(=O)c3c(c(O)c(C)c4c3C(=O)[C@@](C)(O/C=C/[C@H](O[C@H]3C[C@@H]5OCO[C@@H]5[C@@H](C)O3)[C@H]1C)O4)C2=O` (stereo partly specified), the minimal inhibitory concentration (MIC) in the data set on Staphylococcus aureus [1] was 16 µg/mL (≈ 11.5 µM); in the data set with Staphylococcus aureus [2] it was 8 µg/mL (≈ 5.75 µM); in the data set with Staphylococcus aureus [3] it was 8 µg/mL (≈ 5.75 µM); in the data set on Staphylococcus aureus [4] it was above 64 µg/mL; in the data set with Escherichia coli, above 64 µg/mL. This molecule displayed an IC50 in the data set with HEK293 of 19 µg/mL (≈ 13.7 µM).

With `CC(=O)O[C@H]1[C@H](C)[C@H](O)[C@H](C)[C@@H](O)[C@@H](C(C)OC(=O)C(C)(C)CC(=O)N[C@@H]2CCCCN(c3c(F)cc4c(=O)c(C(=O)O)cn(C5CC5)c4c3Cl)C2)/C=C/C=C(/C)C(=O)NC2=CC(=O)c3c(c(O)c(C)c4c3C(=O)[C@@](C)(O/C=C/[C@H](O[C@H]3C[C@@H]5OCO[C@@H]5[C@@H](C)O3)[C@H]1C)O4)C2=O` (stereo partly specified), the MIC with Staphylococcus aureus [1] is 16 µg/mL (≈ 11.8 µM); in the data set on Staphylococcus aureus [2], 16 µg/mL (≈ 11.8 µM); in the data set with Staphylococcus aureus [3], 16 µg/mL (≈ 11.8 µM); in the data set on Staphylococcus aureus [4] it was above 64 µg/mL; in the data set with Escherichia coli, above 64 µg/mL. The molecule also registered an IC50 in the data set with HEK293 above 64 µg/mL.
